Measurements reported in ChEMBL document CHEMBL1144815, “Diphenidol-related diamines as novel muscarinic M4 receptor antagonists” (Bioorg Med Chem Lett, 2008).
Calls of active or inactive are those of the source. The calls are words filed in the database; no cut-off is given here.

Key:
[1] = target: T1, Muscarinic acetylcholine receptor M1 (Homo sapiens, UniProt P11229); test: Displacement of [3H]N-methylscopolamine from human muscarinic M1 receptor expressed in CHO-K1 cells; format: cell-based
T1 sequence (P11229 whole entry): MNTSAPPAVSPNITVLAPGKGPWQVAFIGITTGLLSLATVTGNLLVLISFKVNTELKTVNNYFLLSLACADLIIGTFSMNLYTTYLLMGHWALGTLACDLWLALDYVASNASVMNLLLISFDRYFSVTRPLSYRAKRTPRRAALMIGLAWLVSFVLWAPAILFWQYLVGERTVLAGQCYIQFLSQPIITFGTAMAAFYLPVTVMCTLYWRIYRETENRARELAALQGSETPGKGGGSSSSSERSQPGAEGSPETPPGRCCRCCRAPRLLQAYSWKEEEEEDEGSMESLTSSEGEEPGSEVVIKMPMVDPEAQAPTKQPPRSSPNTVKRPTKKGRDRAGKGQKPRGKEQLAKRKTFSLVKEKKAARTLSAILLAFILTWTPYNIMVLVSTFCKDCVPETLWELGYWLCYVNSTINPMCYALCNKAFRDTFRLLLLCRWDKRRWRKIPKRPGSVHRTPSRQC

[2] = target: T2, Muscarinic acetylcholine receptor M2 (Homo sapiens, UniProt P08172); test: Displacement of [3H]N-methylscopolamine from human muscarinic M2 receptor expressed in CHO-K1 cells; format: cell-based
T2 sequence (P08172 whole entry): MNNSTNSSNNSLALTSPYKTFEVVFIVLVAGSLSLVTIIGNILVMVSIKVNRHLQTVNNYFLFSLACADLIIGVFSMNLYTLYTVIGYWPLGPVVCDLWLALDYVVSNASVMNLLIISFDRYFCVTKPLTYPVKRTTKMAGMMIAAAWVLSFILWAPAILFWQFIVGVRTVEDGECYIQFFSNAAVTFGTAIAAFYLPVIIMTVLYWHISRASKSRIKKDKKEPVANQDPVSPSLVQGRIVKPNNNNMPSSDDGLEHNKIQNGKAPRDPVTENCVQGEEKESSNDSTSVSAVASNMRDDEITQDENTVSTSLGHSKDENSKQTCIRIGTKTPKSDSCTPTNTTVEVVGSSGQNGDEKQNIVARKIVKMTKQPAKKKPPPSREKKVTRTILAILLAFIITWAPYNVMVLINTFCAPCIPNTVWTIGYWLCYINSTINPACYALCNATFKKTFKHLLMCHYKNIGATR
Summary of the method: (§1)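 Binding was measured in CHO-K1 stable transfectants expressing the human receptor subtype. Labelled ligand was [³H]-N-methylscopolamine chloride. Values are the mean of three experiments performed in triplicate.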

[3] = target: T3, Muscarinic acetylcholine receptor M3 (Homo sapiens, UniProt P20309); test: Displacement of [3H]N-methylscopolamine from human muscarinic M3 receptor expressed in CHO-K1 cells; format: cell-based
Target sequence in this assay (P20309 whole entry): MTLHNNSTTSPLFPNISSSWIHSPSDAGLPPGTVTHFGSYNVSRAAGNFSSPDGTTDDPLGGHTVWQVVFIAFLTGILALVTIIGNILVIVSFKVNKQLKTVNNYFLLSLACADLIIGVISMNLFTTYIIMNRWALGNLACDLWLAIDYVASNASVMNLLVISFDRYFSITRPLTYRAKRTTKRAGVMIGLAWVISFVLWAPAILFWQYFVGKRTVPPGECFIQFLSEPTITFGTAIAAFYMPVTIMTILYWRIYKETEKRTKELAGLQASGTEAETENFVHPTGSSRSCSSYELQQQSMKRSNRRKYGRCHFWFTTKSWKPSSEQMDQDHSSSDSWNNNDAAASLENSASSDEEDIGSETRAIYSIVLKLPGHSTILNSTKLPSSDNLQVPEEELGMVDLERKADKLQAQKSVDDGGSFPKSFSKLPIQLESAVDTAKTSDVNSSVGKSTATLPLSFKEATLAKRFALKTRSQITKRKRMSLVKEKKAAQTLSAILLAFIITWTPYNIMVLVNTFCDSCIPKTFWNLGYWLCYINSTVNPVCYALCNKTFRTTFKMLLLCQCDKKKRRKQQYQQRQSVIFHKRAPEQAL

[4] = target: T4, Muscarinic acetylcholine receptor M4 (Homo sapiens, UniProt P08173); test: Displacement of [3H]N-methylscopolamine from human muscarinic M4 receptor expressed in CHO-K1 cells; format: cell-based; summary of the method: as §1
T4 sequence (P08173 whole entry): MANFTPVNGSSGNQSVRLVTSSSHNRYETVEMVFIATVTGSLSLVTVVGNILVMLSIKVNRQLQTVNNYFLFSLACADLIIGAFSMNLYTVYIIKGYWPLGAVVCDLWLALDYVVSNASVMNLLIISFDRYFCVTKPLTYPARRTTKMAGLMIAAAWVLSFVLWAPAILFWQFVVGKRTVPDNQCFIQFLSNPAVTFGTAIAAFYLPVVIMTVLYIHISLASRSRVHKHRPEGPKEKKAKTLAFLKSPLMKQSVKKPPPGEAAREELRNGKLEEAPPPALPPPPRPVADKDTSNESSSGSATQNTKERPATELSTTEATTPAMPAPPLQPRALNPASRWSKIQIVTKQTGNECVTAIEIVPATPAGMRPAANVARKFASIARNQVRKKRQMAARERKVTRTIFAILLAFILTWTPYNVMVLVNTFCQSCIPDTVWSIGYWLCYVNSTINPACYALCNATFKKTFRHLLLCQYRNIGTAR

[5] = target: T5, Muscarinic acetylcholine receptor M5 (Homo sapiens, UniProt P08912); test: Displacement of [3H]N-methylscopolamine from human muscarinic M5 receptor expressed in CHO-K1 cells; format: cell-based; summary of the method: as §1
T5 sequence (P08912 whole entry): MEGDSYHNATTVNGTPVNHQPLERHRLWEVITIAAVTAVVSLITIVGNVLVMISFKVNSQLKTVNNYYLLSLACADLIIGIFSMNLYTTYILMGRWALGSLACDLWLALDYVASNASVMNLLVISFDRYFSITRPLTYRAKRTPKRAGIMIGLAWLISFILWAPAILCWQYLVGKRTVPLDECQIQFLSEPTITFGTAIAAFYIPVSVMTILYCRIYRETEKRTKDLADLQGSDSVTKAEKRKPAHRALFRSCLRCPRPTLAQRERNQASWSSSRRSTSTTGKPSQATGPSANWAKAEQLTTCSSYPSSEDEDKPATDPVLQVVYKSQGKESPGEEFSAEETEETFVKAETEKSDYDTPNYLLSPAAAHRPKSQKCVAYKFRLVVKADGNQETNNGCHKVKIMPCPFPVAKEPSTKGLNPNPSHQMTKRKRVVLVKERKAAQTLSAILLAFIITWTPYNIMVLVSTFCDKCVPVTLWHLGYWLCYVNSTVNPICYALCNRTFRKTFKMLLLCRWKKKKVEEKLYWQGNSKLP

[6] = target: T3, Muscarinic acetylcholine receptor M3; test: Antagonist activity at human muscarinic M3 receptor expressed in CHO cells assessed as inhibition of carbachol-induced Eu-GTP binding; format: cell-based
Summary of the method: (§2)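 Membranes from CHO-K1 cells stably expressing the human receptor subtype. Agonist was carbachol, and the read-out was carbachol-stimulated binding of the non-hydrolysable analogue Eu-GTP to Gα subunits. pKb was estimated functionally by concentration-ratio analysis. Values are the mean of three experiments run in triplicate.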
Target sequence in this assay (P20309 whole entry, looked up): as the sequence (P20309 whole entry) above

[7] = target: T6, Muscarinic acetylcholine receptor M4 (Homo sapiens) (UniProt P08173); test: Antagonist activity at human muscarinic M4 receptor expressed in CHO cells assessed as inhibition of carbachol-induced Eu-GTP binding; format: cell-based; summary of the method: as §2
T6 sequence (whole entry): T4 sequence (P08173 whole entry)

[8] = target: T7, Muscarinic acetylcholine receptor M5 (Homo sapiens) (UniProt P08912); test: Antagonist activity at human muscarinic M5 receptor expressed in CHO cells assessed as inhibition of carbachol-induced Eu-GTP binding; format: cell-based; summary of the method: as §2
T7 sequence (whole entry): T5 sequence (P08912 whole entry)

[9] = target: T8, Muscarinic acetylcholine receptor M1 (Homo sapiens) (UniProt P11229); test: Antagonist activity at human muscarinic M1 receptor expressed in CHO cells assessed as inhibition of basal Eu-GTP binding; format: cell-based
T8 sequence (whole entry): T1 sequence (P11229 whole entry)

[10] = target: T9, Muscarinic acetylcholine receptor M2 (Homo sapiens) (UniProt P08172); test: Antagonist activity at human muscarinic M2 receptor expressed in CHO cells assessed as inhibition of basal Eu-GTP binding; format: cell-based
T9 sequence (whole entry): T2 sequence (P08172 whole entry)

[11] = target: T3, Muscarinic acetylcholine receptor M3; test: Antagonist activity at human muscarinic M3 receptor expressed in CHO cells assessed as inhibition of basal Eu-GTP binding; format: cell-based
Target sequence in this assay (P20309 whole entry, looked up): as the sequence (P20309 whole entry) above

[12] = target: T6, Muscarinic acetylcholine receptor M4 (Homo sapiens); test: Antagonist activity at human muscarinic M4 receptor expressed in CHO cells assessed as inhibition of basal Eu-GTP binding; format: cell-based
[13] = target: T7, Muscarinic acetylcholine receptor M5 (Homo sapiens); test: Antagonist activity at human muscarinic M5 receptor expressed in CHO cells assessed as inhibition of basal Eu-GTP binding; format: cell-based
[14] = target: T4, Muscarinic acetylcholine receptor M4; test: Antagonist activity at human muscarinic M4 receptor expressed in CHO cells assessed as blockade of carbachol-induced inhibition of forskolin-stimulated cAMP accumulation; format: functional, cell-based
[15] = target: T6, Muscarinic acetylcholine receptor M4 (Homo sapiens); test: Antagonist activity at human muscarinic M4 receptor expressed in CHO cells assessed as inhibition of forskolin-stimulated cAMP accumulation in absence of carbachol at 01 nM to 1 uM; format: functional, cell-based
[16] = target: T8, Muscarinic acetylcholine receptor M1 (Homo sapiens); test: Antagonist activity at human muscarinic M1 receptor expressed in CHO cells assessed as inhibition of carbachol-induced Eu-GTP binding; format: cell-based; summary of the method: as §2
[17] = target: T9, Muscarinic acetylcholine receptor M2 (Homo sapiens); test: Antagonist activity at human muscarinic M2 receptor expressed in CHO cells assessed as inhibition of carbachol-induced Eu-GTP binding; format: cell-based; summary of the method: as §2

Row | SMILES | Ki [1] [µM] | Ki [2] [µM] | Ki [3] [µM] | Ki [4] [µM] | Ki [5] [µM] | pKb [6] | pKb [7] | pKb [8] | Activity [9] | Activity [10] | Activity [11] | Activity [12] | Activity [13] | EC50 [14] [µM] | IC50 [14] [µM] | Activity [15] | pKb [16] | pKb [17]
1 | C[N+]1(CCCC(O)(c2ccccc2)c2ccccc2)CCN(c2ccccc2)CC1 | 17.4 | 25.7 | 7.59 | 22.9 | 6.92 | – | – | – | – | – | – | – | – | – | – | – | – | –
2 | OC(CCCN1CCN(c2ccccc2)CC1)(c1ccccc1)c1ccccc1 | 363 | 457 | 70.8 | 100 | 123 | – | – | – | – | – | – | – | – | – | – | – | – | –
3 | C[N+](C)(CCCC(O)(c1ccccc1)c1ccccc1)CCC[N+](C)(C)CCCC(O)(c1ccccc1)c1ccccc1 | 7.24 | 12 | 12.3 | 11.2 | 7.59 | – | – | – | – | – | – | – | – | – | – | – | – | –
4 | C[N+]1(C)CCC(C2CC[N+](C)(CCCC(O)(c3ccccc3)c3ccccc3)CC2)CC1 (stereo not given) | 8.32 | 4.37 | 3.63 | 2.69 | 25.7 | – | – | – | – | – | – | – | – | – | – | – | – | –

Next, values leading:

Row | Ki [1] [µM] | Ki [2] [µM] | Ki [3] [µM] | Ki [4] [µM] | Ki [5] [µM] | pKb [6] | pKb [7] | pKb [8] | Activity [9] | Activity [10] | Activity [11] | Activity [12] | Activity [13] | EC50 [14] [µM] | IC50 [14] [µM] | Activity [15] | pKb [16] | pKb [17] | SMILES
5 | 2.29 | 1.1 | 0.724 | 0.00646 | 1.82 | 5.63 | 7.9 | 5.84 | inactive | inactive | inactive | inactive | inactive | 0.054 | > 1 | inactive | 5.74 | 5.55 | CCOC(=O)c1c(C)[nH]c2ccc3c(c12)CN1CCc2cc(OC)ccc2C1O3 (stereo not given)
6 | 0.2 | 0.275 | 0.275 | 0.288 | 0.708 | – | – | – | – | – | – | – | – | – | – | – | – | – | C[N+]1(CCCC(O)(c2ccccc2)c2ccccc2)CCCCC1
7 | 7.08 | 2.29 | 5.5 | 1.23 | 1.55 | – | – | – | – | – | – | – | – | – | – | – | – | – | C[N+]1(CCCC(O)(c2ccccc2)c2ccccc2)CCN(CCCC(O)(c2ccccc2)c2ccccc2)CC1
8 | 2.95 | 23.4 | 4.07 | 4.79 | 9.55 | – | – | – | – | – | – | – | – | – | – | – | – | – | C[N+]1(C)CCN(CCCC(O)(c2ccccc2)c2ccccc2)CC1
9 | 0.603 | 0.363 | 0.372 | 0.0126 | 0.589 | 6.25 | 7.83 | 6.02 | inactive | inactive | inactive | inactive | inactive | 0.067 | 0.067 | – | 6.04 | 6.1 | C[N+]1(CCCC(O)(c2ccccc2)c2ccccc2)CCC(C2CC[N+](C)(CCCC(O)(c3ccccc3)c3ccccc3)CC2)CC1 (stereo not given)
